Tests used:
[1] = Drug metabolism assessed as GSTalpha (unknown origin) mediated 1-(3,4,5-trimethoxyphenyl)-9H-pyrido[3,4-b]indol-3-amine formation at 40 uM in presence of 0.8 mM GSH by HPLC analysis; assay type: ADME; conditions: human
Method in brief: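 HPLC measurement of amine release after incubating compound (40 µM) with GSH (0.8 mM) and GSTπ or GSTα at 0.03 µg/ml.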

[2] = tested on: HT-29; test: Antitumor activity against human HT-29 cells xenografted in nude BALB/c mouse assessed as reduction in tumor weight at 40 mg/kg, ip dosed every day for 21 days relative to control; assay type: functional; design: scale not given: the % may be the effect or the level left
[3] = Drug metabolism assessed as GSTpi (unknown origin) mediated compound fluorescence activation at 1 uM in presence of 1 mM Al3+ by HPLC analysis; assay type: ADME; conditions: human
Method in brief: (§1)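 Selectivity test: compound (1 µM) with catalytic GSTπ and each analyte in water with 1% (v/v) DMSO at pH 4.0, 37 °C for 0.5 h. Analytes were cations at 1 mM; amino acids, vitamin C, Na2S and GSH at 100 µM. Readout was fluorescence emission spectra (excitation 440 nm, recorded 450–650 nm).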

[4] = Drug metabolism assessed as GSTpi (unknown origin) mediated compound fluorescence activation at 1 uM in presence of 100 uM histidine by HPLC analysis; assay type: ADME; conditions: human; method in brief: as §1
[5] = Drug metabolism assessed as GSTpi (unknown origin) mediated compound fluorescence activation at 1 uM in presence of 100 uM glycine by HPLC analysis; assay type: ADME; conditions: human; method in brief: as §1
[6] = Drug uptake in human HT-29 cells at 1 uM measured within 10 mins by confocal fluorescence microscopy; assay type: ADME, cell-based; conditions: ht-29, 10 min
Method in brief: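 Cells were seeded at 2×10^5 in glass-bottom dishes and allowed to attach. Medium was then replaced with DMEM containing 1 µM compound. Confocal images were taken every minute for 60 min with a 40× water objective, 405 nm laser and 480–530 nm filter. Intracellular fluorescence intensity was quantified.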

[7] = tested on: HT-29; test: Antiproliferative activity against human HT-29 cells by MTT assay; assay type: functional, cell-based
Method in brief: (§2)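 MTT assay. Cells were grown in DMEM/RPMI 1640 with 10% FBS, penicillin and streptomycin at 37 °C under 5% CO2. After a PBS wash, cells got 0.5 mg/mL MTT for 3 h at 37 °C. Formazan was dissolved in DMSO and absorbance read at 570 nm. Inhibition was expressed as a percentage and IC50 calculated. Means ± SD come from three separate experiments.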

[8] = tested on: HepG2; test: Antiproliferative activity against human HepG2 cells by MTT assay; assay type: functional, cell-based; method in brief: as §2
[9] = Drug localization in tumor of intra-operative mouse xenografted with human HT-29/Luc cells at 40 mg/kg, iv measured after 1 hrs post dose by fluorescence imaging assay; assay type: ADME, organism-based, Neoplasm; conditions: in vivo
Method in brief: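 Mice carrying subcutaneous HT29 tumours (1×10^6 cells, grown 3–4 weeks) received 40 mg/kg iv. They were imaged under 1% pentobarbital at 0, 1, 2, 4, 8 and 24 h post-injection (465 nm excitation filter, GFP emission filter). Excised tumours and major organs were then imaged ex vivo.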

[10] = Toxicity in ICR mouse assessed as induction of animal death at 240 to 585.9 mg/kg, ip measured after 1 hr; assay type: organism-based; conditions: in vivo
Method in brief: (§3)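 Female ICR mice, randomised, n = 10 per group. Single intraperitoneal dose of 240.0, 300.0, 375.0, 468.8 or 585.9 mg/kg, or vehicle. Deaths recorded at 1 h, 4 h, days 1–4 and days 5–14. Body weight, drinking, eating and activity observed over 14 days. Survival percentage taken on day 14; LD50 derived from the dose–mortality data.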

[11] = Toxicity in ICR mouse assessed as induction of animal survival rate at 585.9 mg/kg, ip measured after 14 days; assay type: organism-based; conditions: in vivo; method in brief: as §3
[12] = tested on: HT-29; test: Induction of apoptosis in human HT-29 cells assessed as reduction in Bcl2 protein level incubated for 72 hrs by Western blot analysis; assay type: functional, cell-based
Method in brief: (§4)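 HT29 cells (1.5×10^5/mL) were treated for 72 h and lysed. Lysate (0.05 mg/lane) was run on 12% SDS-PAGE and transferred to nitrocellulose. After blocking in 5% non-fat milk, blots were probed for Bax, Bcl-2, cleaved caspase-3, cleaved PARP, LC3, p62 and beclin-1. Levels were normalised to β-actin, and means ± SD taken from three independent assays.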

[13] = tested on: HT-29; test: Induction of apoptosis in human HT-29 cells assessed as increase in cleaved PARP protein level incubated for 72 hrs by Western blot analysis; assay type: functional, cell-based; method in brief: as §4
[14] = tested on: HT-29; test: Induction of apoptosis in human HT-29 cells assessed as increase in cleaved caspase-3 protein level incubated for 72 hrs by Western blot analysis; assay type: functional, cell-based; method in brief: as §4

COc1cc(-c2nc(NC(=O)OCC3=CCCCC3=O)cc3c2[nH]c2ccccc23)cc(OC)c1OC
Drug metabolism [1]: Metabolite_Notdetected
Activity [2]: 67.7%
Drug metabolism [3]: Metabolite_Notdetected
Drug metabolism [4]: Metabolite_Notdetected
Drug metabolism [5]: Metabolite_Notdetected
Drug uptake [6]: Active
IC50 [7]: 920 nM
IC50 [8]: 1570 nM
Drug uptake [9]: Active
Activity [10]: Non-Toxic
survival at 336 h [11]: 10%
Activity [12]: Dose-dependent effect
Activity [13]: Dose-dependent effect
Activity [14]: Dose-dependent effect

— ChEMBL document CHEMBL4622976, “Development of pH/Glutathione-Responsive Theranostic Agents Activated by Glutathione S-Transferase π for Human Colon Cancer” (J Med Chem, 2020)
